In ChEMBL document CHEMBL4732243, “Design, synthesis, and structure activity relationship analysis of new betulinic acid derivatives as potent HIV inhibitors” (Eur J Med Chem, 2021):

Legend:
[1] = system: Human immunodeficiency virus 1; assay: Antiviral activity against HIV-1 NL4-3 infected in human MT4 cells assessed as reduction in p24 gag protein incubated for 4 days by ELISA; format: functional, organism-based; details: Human immunodeficiency virus 1, NL4-3, MT4, 96 h
Outline: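 MT-4 cells infected with HIV-1 NL4-3 at MOI 0.01, serial compound concentrations, in 96-well format. Supernatant p24 antigen measured by capture ELISA on day 4 post-infection. IC50 is the concentration that inhibits NL4-3 replication by 50%. Bevirimat run in parallel as the reference.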

[2] = system: Human immunodeficiency virus 1; assay: Potency index, ratio of IC50 for bevirimat to IC50 for test compound for antiviral activity against HIV-1 NL4-3 infected in human MT4 cells assessed as reduction in p24 gag protein incubated for 4 days by ELISA; format: functional; details: time 4 day
Outline: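 MT-4 cells infected with HIV-1 NL4-3 at MOI 0.01 and cultured with the test compounds. Bevirimat was run in parallel as the reference control. Supernatant p24 was measured on day 4 post-infection by antigen-capture ELISA. IC50 is the concentration that inhibits NL4-3 replication by 50%. The index is the bevirimat IC50 divided by the test-compound IC50.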

MT4 = assay: Cytotoxicity against human MT4 cells assessed as reduction in cell viability incubated for 2 days by CytoTox-Glo cytotoxicity assay; format: cell-based; details: mt4, 48 h, time 2 day
Outline: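 Mock-infected MT-4 cells cultured 2 days with a range of compound concentrations. Viability measured by CytoTox-Glo, following the kit protocol, as percent viable cells. CC50 is the concentration giving a 50% reduction in cell viability.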

Structure (SMILES)	IC50 ([1]; read-out: IC50)	IC50 ([1]; read-out: pIC50 (converted))	Ratio IC50 [2]	CC50 (MT4)
C=C(C)[C@@H]1CC[C@]2(C(=O)N3CCN(C(=O)/C=C/c4ccc(OCOC)c(OC)c4)CC3)CC[C@]3(C)[C@H](CC[C@@H]4[C@@]5(C)CC[C@H](OC(=O)CC(C)(C)C(=O)O)C(C)(C)[C@@H]5CC[C@]43C)[C@@H]12	25 nM	25.1 nM	2	> 2000 nM
C=C(C)[C@@H]1CC[C@]2(C(=O)N3CCN(C(=O)/C=C/c4ccc(O)c(OC)c4)CC3)CC[C@]3(C)[C@H](CC[C@@H]4[C@@]5(C)CC[C@H](OC(=O)CC(C)(C)C(=O)O)C(C)(C)[C@@H]5CC[C@]43C)[C@@H]12	18 nM	18.2 nM	2	> 2000 nM
